Source: PubChem BioAssay
Shown are actives, neighbours in structure and some others; about 3.7% of the full set was active somewhere.
SR-BI DiI-HDL act – activators of SR-BI mediated DiI-HDL uptake, primary screen, ldlA[mSR-BI] CHO cells, DiI fluorescence; 3 h; 100 = double the neutral-control signal; activation, % at 12.5 µM; 0.096% of 320,000 active; AID 504775, 2011;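 active means mean replicate activation of at least 60% and every replicate at or above 60%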;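 further: 0% = median plate neutral-control signal and 100% = twice that signal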
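Assay system: CHO ldlA[mSR-BI] cells, LDL receptor-null, SR-BI overexpressing; medium: Ham's F12 with 0.5% BSA, HEPES 25 mM, pH 7.4; also added: DiI-HDL 10 µg/mL; timing: 3 h uptake period with compound, 37 °C; signal: DiI fluorescence, bottom read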
GAA850 FXN act – FXN promoter activators, primary screen, cell-based, luciferase luminescence, HEK293 lucGAA850 | HEK293 lucGAA850 FXN promoter luciferase reporter, 24 h; percent of 10 µM SAHA response | activation, % at 6 µM | 0.56% of 360,000 active;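 active means activation above the average of all compounds screened plus 3 SD, cutoff fixed separately per campaign, cut at about 7.5% in these data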;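 further: 0% = DMSO wells and 100% = 10 µM SAHA wells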
AHR activator – AHR activators, primary screen, cell-based, luminescence, luciferase reporter, human | AHR-responsive luciferase reporter cells | Aryl hydrocarbon receptor (Homo sapiens), P35869 | 2.5% of 320,000 active | activation, % at 5 µM; in the data active means activation above about 47%;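 further: 0% = vehicle wells and 100% = reference agonist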
JMJD2C inh – inhibitors of GASC-1 histone demethylase, primary screen, biochemical, fluorescence, DELFIA europium; 0.069% of 330,000 active; Lysine-specific demethylase 4C (Homo sapiens), Q9H3R0; inhibition, % at 2.35 µM; GST-JMJD2C(1-420) H3K9me3 demethylation; AID 2099, 2009;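 active means more than half of a compound's replicate wells show inhibition beyond 50%, single wells judged on their own value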;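 further: signal counts dimethyl H3K9 product captured on neutravidin plate; 0% = median of DMSO wells and 100% = 0.3 times that DMSO median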
SR-BI HDL uptake – inhibitors of SR-BI mediated HDL lipid uptake, primary screen, ldlA[mSR-BI] cells, fluorescence, single point; Scavenger receptor class B member 1 (Mus musculus), Q61009; ldlA[mSR-BI] CHO cells, DiI-HDL uptake fluorescence, 3 h; inhibition, % at 12.5 µM; 0.96% of 320,000 active;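 active means mean replicate inhibition of at least 70% and a set share of replicates each scoring 70 or more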;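 further: 0% = median of neutral control wells and 100% = median of positive control wells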
Target sequence (Q61009 whole entry, looked up): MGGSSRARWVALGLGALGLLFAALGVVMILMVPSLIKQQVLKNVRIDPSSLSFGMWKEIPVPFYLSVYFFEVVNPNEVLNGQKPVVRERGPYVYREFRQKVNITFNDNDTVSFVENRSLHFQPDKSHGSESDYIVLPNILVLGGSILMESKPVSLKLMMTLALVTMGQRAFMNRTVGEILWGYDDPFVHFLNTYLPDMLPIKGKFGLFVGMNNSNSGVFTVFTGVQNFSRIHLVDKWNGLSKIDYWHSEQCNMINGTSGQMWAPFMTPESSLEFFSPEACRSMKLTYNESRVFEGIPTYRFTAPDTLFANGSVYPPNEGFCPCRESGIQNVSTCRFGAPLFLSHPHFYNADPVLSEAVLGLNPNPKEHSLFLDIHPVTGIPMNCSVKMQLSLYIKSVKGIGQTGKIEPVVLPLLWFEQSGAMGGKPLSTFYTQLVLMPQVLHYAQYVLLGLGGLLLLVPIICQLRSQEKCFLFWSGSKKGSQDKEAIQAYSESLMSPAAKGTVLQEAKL
Active calls of the source: *; ? = inconclusive; . = no result given.

SMILES	SR-BI DiI-HDL act	GAA850 FXN act	AHR activator	JMJD2C inh	SR-BI HDL uptake
O=C(Nc1ccc(Oc2ccccc2)cc1)c1cnc2n(c1=O)CCS2	?	0	-11	-2	-114
Cc1[nH]n(-c2ccccc2)c(=O)c1/C=N/NC(=O)c1cccc([N+](=O)[O-])c1	-112	-1	19	10	112*
CCOC(=O)c1oc2ccccc2c1NC(=O)c1cccc(OC)c1OC	-77	-3	6	6	77*
O=C(Cc1coc2ccc3ccccc3c12)Nc1nnc(C2CC2)s1	.	-7	69*	-7	.
CCN(CC)CCCNc1nc2cc(OC)c(OC)cc2c2nc(-c3ccccc3)nn12	17	2	11	-10	-17
COc1ccc(NC(=O)CN(C)C(=O)CN2C(=O)NC3(CCCC3)C2=O)cc1	15	2	1	-4	-15
Cc1ccc(NC(=O)c2cccs2)cc1NC(=O)c1cccc(F)c1	-60	-1	64*	-20	60
CCN(Cc1ccccc1)C(=O)CN1C(=O)c2ccccc2S1(=O)=O	18	0	-2	7	-18
CN(C(=O)CSc1nc(N)cc(N)n1)C1CCS(=O)(=O)C1 (configuration not stated)	.	-2	2	-44	-30
O=C1OC(/C(=C\Nc2ccc(F)cc2F)[N+](=O)[O-])c2ccccc21 (configuration not stated)	6	4	0	-1	-6
CCc1cc(C(=O)Nc2ncccc2O)sc1C	1	1	78*	5	-1
Cc1ccc(-c2csc(N3CCC[C@@H]3C(=O)NCCn3c(-c4ccncc4)nc4ccccc43)n2)cc1	-21	-6	23	2	21
O=C(N/N=C/c1c[nH]c2ccccc12)c1cc(Br)ccc1O	6	2	77*	-3	-6
CCCn1nc(NC(=O)c2cccs2)c2cc3ccc(C)cc3nc21	-48	-1	12	17	48
CCC1Oc2ccc(C)cc2N(CC(=O)NC2CCCCC2)C1=O (configuration not stated)	-89	1	-3	0	89*
Cc1ccc(C(=O)NNC(=O)c2cccc(S(=O)(=O)N3CCOCC3)c2)cc1	.	2	1	-13	1
O=C(CCSCCC(=O)NN=Cc1ccc(F)cc1)NN=Cc1ccc(F)cc1	-82	2	.	.	82*
Cc1cccc2sc(NNC(=O)c3ccc(S(=O)(=O)N4CCCC(C)C4)cc3)nc12 (configuration not stated)	-128	-1	21	0	128*
CCOC(=O)c1c(C)[nH]c(C(=O)COC(=O)c2ccc(F)c(S(=O)(=O)N3CCOCC3)c2)c1C	-74	4	4	1	74*
O=C(Nc1ccc2c(c1)OCO2)c1cccc(S(=O)(=O)N2CCCC2)c1	-4	-2	107*	3	4
Cc1cccc(NC(=O)c2cc([N+](=O)[O-])ccc2Cl)c1O	-6	0	48*	1	6
Cc1c(C(=O)Nc2nnc(C3CC3)s2)oc2c(Cl)cccc12	-32	3	31	-25	32
CC(c1ccon1)N(C)Cc1cn[nH]c1-c1ccc(-c2ccccc2)cc1 (configuration not stated)	0	3	61*	6	0
CCc1ccc(Nc2cnn(-c3nc4ccccc4s3)c(=O)c2Cl)cc1	3	-3	49*	2	-3
Nc1ccc2nc(SCC(=O)c3ccccc3)sc2c1	-31	-2	49*	-8	31
SMILES	SR-BI DiI-HDL act	GAA850 FXN act	AHR activator	JMJD2C inh	SR-BI HDL uptake
O=C(CCNS(=O)(=O)c1ccc(Br)cc1)NC1CCC(O)CC1 (configuration not stated)	35	1	-1	4	-35
CC(=O)c1sc(Nc2nc3ccc(F)cc3s2)nc1C	-12	3	65*	-18	12
O=C(Nc1ccccc1Cl)c1ccccc1Oc1ccc(C(F)(F)F)cc1[N+](=O)[O-]	-6	-1	75*	2	6
c1ccc(-c2csc(-c3cccnc3)n2)cc1	-3	2	22	187	3
C/C(=N\OCC(=O)Nc1c(C)cc(C)cc1C)c1ccc2c(c1)OCCO2	-15	1	0	3	15
Cc1cccc(/C=N\NC(=O)c2sccc2-n2cccc2)c1	-19	2	64*	-17	19
COc1ccc(-n2nc(C#N)c(Cl)cc2=O)cc1	53	33*	.	.	-53
O=C(NCCc1ccccc1)c1ccccc1F	16	4	-7	5	-16
COc1ccc(C(=O)NC2=NCCS2)cc1	7	5	13	-8	-7
Cc1csc2ncc(C(=O)NCc3ccc4c(c3)OCO4)c(=O)n12	.	.	78*	0	.
COc1ccc(C(Sc2ccccc2)c2ccccc2)cc1OC (configuration not stated)	30	1	3	2	-30
O=C(Nc1ccccc1)Nc1sccc1-c1nc2ccccc2s1	-60	-1	72*	3	60
O=C(c1ccncc1)N1N=C(c2ccc(Cl)cc2)CC1c1ccccc1O (configuration not stated)	-82	7	31	7	82*
CN(C)C(C)(C)/C=C/C(O)(c1ccccc1)c1ccccc1	-13	1	7	12	13
Cc1cc(OCC(=O)Nc2ccc(S(=O)(=O)NC3=NCCCCC3)cc2)c(C(C)C)cc1Cl	-2	2	0	0	2
O=[N+]([O-])c1ccc(N2CCc3ccccc3C2)nc1	-13	5	-3	0	13
CNC(=S)NNC(=O)c1sc(-c2cc(C)on2)nc1C	.	0	74*	1	.
CC(=O)c1ccc(NC(=O)c2ccc(C)c(S(=O)(=O)N3CCOCC3)c2)cc1	-85	3	-2	4	85*
COc1ccc(C2(C(=O)Nc3ccc(C)c(C)c3)CCOCC2)cc1	1	2	0	2	-1
Cc1cc(C)c(S(=O)(=O)N2CCOC2CNC(=O)C(=O)NCCc2c[nH]c3ccccc23)c(C)c1 (configuration not stated)	196*	2	9	-3	-196
COc1ccc(NC(=O)C2CCCN2S(=O)(=O)c2ccc3c(c2)CCC(=O)N3)cc1 (configuration not stated)	9	0	-2	1	-9
O=C(Nc1cccc(Cl)c1)Nc1nc(-c2ccc(Cl)cc2)cs1	-79	0	-5	12	79*
O=C(O)CN1C(=O)/C(=C/C=C/c2ccccc2)SC1=S	32	1	3	5	-32
Cc1ccc(Nc2nc3c([nH]2)c(=O)n(C)c(=O)n3C)cc1	20	-1	34	0	-20
O=C(NNC(=O)c1cc(Cl)ccc1O)c1cccc(S(=O)(=O)N2CCOCC2)c1	-107	2	5	-4	107*
